Reference: ChEMBL document CHEMBL1772991, “Synthesis and structure-activity relationship of tricyclic carboxylic acids as novel anti-histamines” (Bioorg Med Chem, 2011)

Assays:
[1] = Permeability from apical to basolateral side of human Caco2 cells after 120 mins; conditions: Caco-2
Histamine H1 receptor = Histamine H1 receptor (Homo sapiens, UniProt P35367); experiment: Displacement of [3H]pyrilamine from human histamine H1 receptor expressed in CHO-K1 cells after 60 mins by scintillation counting; type: cell-based
Histamine H1 receptor, sequence (P35367 whole entry): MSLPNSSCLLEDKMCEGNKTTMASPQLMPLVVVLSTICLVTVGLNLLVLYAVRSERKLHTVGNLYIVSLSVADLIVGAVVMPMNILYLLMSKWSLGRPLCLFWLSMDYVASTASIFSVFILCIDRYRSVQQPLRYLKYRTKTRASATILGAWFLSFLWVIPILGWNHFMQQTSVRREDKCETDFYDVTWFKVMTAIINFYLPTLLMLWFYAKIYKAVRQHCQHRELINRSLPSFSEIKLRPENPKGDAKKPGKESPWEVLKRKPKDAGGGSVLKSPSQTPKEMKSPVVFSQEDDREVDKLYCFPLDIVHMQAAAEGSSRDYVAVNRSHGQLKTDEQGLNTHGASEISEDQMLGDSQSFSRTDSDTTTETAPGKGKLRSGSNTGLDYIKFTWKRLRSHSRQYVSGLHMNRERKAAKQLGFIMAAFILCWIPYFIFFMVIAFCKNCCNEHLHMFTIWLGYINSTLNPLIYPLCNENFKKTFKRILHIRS

Mus musculus [2] = experiment: In vivo antihistaminic activity at histamine H1 receptor in ddY mouse assessed as inhibition of histamine-induced skin vascular permeability at 3 mg/kg, po administered 1 hr before histamine challenge by Evan's blue staining; type: functional
Procedure, shortened: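 Female ddY mice, 8 weeks old, dosed orally at 3 mg/kg as a suspension in 0.5% methylcellulose, 1 h before intradermal histamine ([…]) into back skin, following i.v. Evans blue. Mice sacrificed 30 min after histamine; dyed area measured. % inhibition, mean ± SE of six mice.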

[3] = Oral bioavailability in fasted rat at 10 mg/kg after 24 hrs; type: ADME, organism-based; conditions: in vivo
Procedure, shortened: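 Fasted male rats (n = 3 per route). Dosing: 1 mg/kg i.v. in 5% glucose/0.1 N HCl (9:1), or 10 mg/kg p.o. as a 0.5% methylcellulose suspension. Jugular blood sampled up to 24 h (po: 15, 30 min, 1, 2, 4, 6, 24 h) and plasma stored at -70 °C. AUCs taken from plasma concentration–time courses. BA = (AUCpo/Dpo)/(AUCiv/Div) × 100.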

Mus musculus [4] = experiment: Antiinflammatory activity in ovalbumin-sensitized BALB/c mouse biphasic allergic model assessed as immediate type reaction at 10 mg/kg, po administered 1 hr before ovalbumin challenge measured 1 hr after elicitation by ear swelling assay; type: functional
Procedure, shortened: (§1)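 Female Balb/c mice, 8 weeks old, sensitized i.p. with OVA plus alum. Two weeks later, compound given orally as a 0.5% methylcellulose suspension at 10 mg/kg, 1 h before intradermal OVA into the ear.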

Mus musculus [5] = experiment: Antiinflammatory activity in ovalbumin-sensitized BALB/c mouse biphasic allergic model assessed as late type reaction at 10 mg/kg, po administered 1 hr before ovalbumin challenge measured 24 hrs after elicitation by ear swelling assay; type: functional; procedure, shortened: as §1
Mus musculus [6] = organism: Mus musculus; experiment: Ex vivo receptor occupancy of histamine H1 receptor in mouse brain at ED70 after 30 mins by scintillation counting; type: functional
Mus musculus [7] = organism: Mus musculus; experiment: animal or person; type: functional; conditions: ddY, po
Homo sapiens = organism: Homo sapiens; experiment: Ratio of IC50 for human adrenergic alpha1 to IC50 for human histamine H1 receptor
[8] = molecular target: T1, Adrenergic receptor alpha-1 (Homo sapiens, UniProt P35348+P25100+P35368); experiment: Displacement of [3H]prazosin from human adrenergic alpha1 expressed in CHO-K1 cells after 30 mins by scintillation counting; type: cell-based
T1 sequence (P35348 whole entry): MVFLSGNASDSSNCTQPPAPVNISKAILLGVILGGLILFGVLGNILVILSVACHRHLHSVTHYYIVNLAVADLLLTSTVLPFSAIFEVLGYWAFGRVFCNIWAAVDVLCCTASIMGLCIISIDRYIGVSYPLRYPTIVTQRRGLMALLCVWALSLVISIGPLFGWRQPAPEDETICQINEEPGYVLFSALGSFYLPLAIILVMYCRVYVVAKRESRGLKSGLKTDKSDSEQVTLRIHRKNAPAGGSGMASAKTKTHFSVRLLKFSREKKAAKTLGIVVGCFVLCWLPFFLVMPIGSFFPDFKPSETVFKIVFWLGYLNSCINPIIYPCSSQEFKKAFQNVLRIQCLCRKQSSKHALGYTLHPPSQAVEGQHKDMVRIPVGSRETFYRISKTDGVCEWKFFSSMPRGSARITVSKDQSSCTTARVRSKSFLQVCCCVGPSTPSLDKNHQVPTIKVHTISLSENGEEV
T1 sequence (P25100 whole entry): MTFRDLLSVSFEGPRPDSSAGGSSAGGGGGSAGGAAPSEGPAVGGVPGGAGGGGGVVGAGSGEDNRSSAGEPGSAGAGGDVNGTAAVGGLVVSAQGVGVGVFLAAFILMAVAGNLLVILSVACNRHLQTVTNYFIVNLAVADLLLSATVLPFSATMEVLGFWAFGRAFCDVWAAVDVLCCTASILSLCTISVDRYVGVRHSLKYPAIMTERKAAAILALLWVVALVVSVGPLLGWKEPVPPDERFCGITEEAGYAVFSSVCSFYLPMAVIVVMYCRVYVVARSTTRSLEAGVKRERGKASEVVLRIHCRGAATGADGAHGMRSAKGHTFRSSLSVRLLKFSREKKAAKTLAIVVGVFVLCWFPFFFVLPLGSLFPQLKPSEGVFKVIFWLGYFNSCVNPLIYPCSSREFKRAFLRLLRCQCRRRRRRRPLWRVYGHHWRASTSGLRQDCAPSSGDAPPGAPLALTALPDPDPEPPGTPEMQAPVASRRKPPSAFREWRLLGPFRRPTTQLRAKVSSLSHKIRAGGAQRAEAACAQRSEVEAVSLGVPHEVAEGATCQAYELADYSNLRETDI
T1 sequence (P35368 whole entry): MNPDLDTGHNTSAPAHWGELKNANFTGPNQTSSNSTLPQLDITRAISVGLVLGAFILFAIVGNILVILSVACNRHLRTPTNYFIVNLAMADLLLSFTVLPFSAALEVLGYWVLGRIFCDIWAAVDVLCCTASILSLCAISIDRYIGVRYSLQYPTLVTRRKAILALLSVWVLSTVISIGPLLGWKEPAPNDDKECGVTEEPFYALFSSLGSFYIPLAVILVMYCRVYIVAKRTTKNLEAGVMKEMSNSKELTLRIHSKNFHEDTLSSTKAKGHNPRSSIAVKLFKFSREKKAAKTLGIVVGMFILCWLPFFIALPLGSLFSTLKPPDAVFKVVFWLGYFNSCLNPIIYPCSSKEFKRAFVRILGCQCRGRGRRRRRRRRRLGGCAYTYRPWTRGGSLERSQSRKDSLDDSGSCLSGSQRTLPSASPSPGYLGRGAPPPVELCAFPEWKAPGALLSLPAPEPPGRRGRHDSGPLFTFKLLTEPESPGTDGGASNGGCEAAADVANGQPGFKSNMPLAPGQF
Procedure, shortened: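 Membranes from stable recombinant CHO-K1 cells expressing human α1 adrenoceptor were incubated with graded compound concentrations and 0.3 nM [3H]-prazosin in 50 mM Tris-HCl pH 7.6 for 30 min at room temperature. Nonspecific binding was defined with 1 µM prazosin. Samples were filtered on GF/B, washed and scintillation counted; specific binding is total minus nonspecific. Single experiment.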

Structure (SMILES)	Papp A→B at 2 h [1]	IC50 (Histamine H1 receptor)	other results
Cn1c(N2CCCN(CCCN3c4cc(C(=O)O)ccc4COc4ccccc43)CC2)cc(=O)n(C)c1=O	1.6 ×10⁻⁶ cm/s	530 nM	
Cn1c(N2CCN(CC/C=C3/c4ccccc4CCc4ccc(CC(=O)O)cc43)CC2)cc(=O)n(C)c1=O	14.7 ×10⁻⁶ cm/s	195 nM	
Cn1c(N2CCCN(CCCN3c4ccccc4CCc4ccc(CC(=O)O)cc43)CC2)cc(=O)n(C)c1=O	2.6 ×10⁻⁶ cm/s	54 nM	
Cn1c(N2CCCN(CCCN3c4ccccc4CCc4ccc(C(C)(C)C(=O)O)cc43)CC2)cc(=O)n(C)c1=O	7 ×10⁻⁶ cm/s	75 nM	bioavailability [3]: 14%; inhibition in vivo at 3 mg/kg (Mus musculus [2]): 67%
Cn1c(N2CCCN(CCCN3c4ccccc4COc4ccc(C(C)(C)C(=O)O)cc43)CC2)cc(=O)n(C)c1=O	4.6 ×10⁻⁶ cm/s	150 nM	
Cn1c(N2CCCN(CCCN3c4ccccc4COc4ccc(CC(=O)O)cc43)CC2)cc(=O)n(C)c1=O	1.6 ×10⁻⁶ cm/s	128 nM	
Cn1c(N2CCCN(CCCN3c4ccccc4CCc4ccc(C(=O)O)cc43)CC2)cc(=O)n(C)c1=O	4.4 ×10⁻⁶ cm/s	70 nM	bioavailability [3]: 33%; inhibition in vivo at 10 mg/kg (Mus musculus [4]): 30%; inhibition in vivo at 10 mg/kg (Mus musculus [5]): 46%; inhibition in vivo at 3 mg/kg (Mus musculus [2]): 50%
CC(C)(C(=O)O)c1ccc(C(O)CCCN2CCC(C(O)(c3ccccc3)c3ccccc3)CC2)cc1 (stereo not drawn) [FEXOFENADINE]			inhibition in vivo at 10 mg/kg (Mus musculus [4]): 61%; inhibition in vivo at 10 mg/kg (Mus musculus [5]): 6%; Activity (Mus musculus [6]): 12%
CN1CCC(=C2c3ccccc3CC(=O)c3sccc32)CC1 [KETOTIFEN]			inhibition in vivo at 10 mg/kg (Mus musculus [4]): 119%; inhibition in vivo at 10 mg/kg (Mus musculus [5]): 3%; ED70 (Mus musculus [7]): 0.067 mg/kg
Cn1c(N2CCN(CCCN3c4ccccc4Sc4ccc(CC(=O)O)cc43)CC2)cc(=O)n(C)c1=O			Ratio IC50 (Homo sapiens): 11; inhibition in vivo at 10 mg/kg (Mus musculus [4]): 73%; inhibition in vivo at 10 mg/kg (Mus musculus [5]): 64%; Activity (Mus musculus [6]): 38%; IC50 [8]: 430 nM; inhibition in vivo at 3 mg/kg (Mus musculus [2]): 82%; ED70 (Mus musculus [7]): 1.61 mg/kg
Cn1c(N2CCN(CCCN3c4ccccc4COc4ccc(CC(=O)O)cc43)CC2)cc(=O)n(C)c1=O	3 ×10⁻⁶ cm/s	255 nM	
Cn1c(N2CCN(CCCN3c4ccccc4COc4ccc(C(=O)O)cc43)CC2)cc(=O)n(C)c1=O		140 nM	Activity (Mus musculus [6]): 20%
CC(C(=O)O)c1ccc2c(c1)N(CCCN1CCCN(c3cc(=O)n(C)c(=O)n3C)CC1)c1ccccc1CO2 (stereo not drawn)	1.9 ×10⁻⁶ cm/s	128 nM	

Further lines, with some results ahead:

Papp A→B at 2 h [1]	IC50 (Histamine H1 receptor)	Structure (SMILES)	other results
4 ×10⁻⁶ cm/s	92 nM	Cn1c(N2CCCN(CC/C=C3/c4ccccc4COc4ccc(CC(=O)O)cc43)CC2)cc(=O)n(C)c1=O	inhibition in vivo at 3 mg/kg (Mus musculus [2]): 32%
6.9 ×10⁻⁶ cm/s	153 nM	Cn1c(N2CCCN(CC/C=C3/c4ccccc4CCc4ccc(C(=O)O)cc43)CC2)cc(=O)n(C)c1=O	
	325 nM	Cn1c(N2CCN(CC/C=C3/c4ccccc4COc4ccc(C(=O)O)cc43)CC2)cc(=O)n(C)c1=O	
3.8 ×10⁻⁶ cm/s	63 nM	Cn1c(N2CCCN(CC/C=C3/c4ccccc4COc4ccc(C(=O)O)cc43)CC2)cc(=O)n(C)c1=O	
6.3 ×10⁻⁶ cm/s	41 nM	Cn1c(N2CCCN(CCCN3c4ccccc4COc4ccc(C(=O)O)cc43)CC2)cc(=O)n(C)c1=O	bioavailability [3]: 23%; inhibition in vivo at 3 mg/kg (Mus musculus [2]): 87%
4.8 ×10⁻⁶ cm/s	135 nM	Cn1c(N2CCCN(CC/C=C3/c4ccccc4CCc4ccc(CC(=O)O)cc43)CC2)cc(=O)n(C)c1=O	
4.7 ×10⁻⁶ cm/s	540 nM	Cn1c(N2CCN(CC/C=C3\c4ccccc4COc4ccc(CC(=O)O)cc43)CC2)cc(=O)n(C)c1=O	
7.3 ×10⁻⁶ cm/s	84 nM	Cn1c(N2CCN(CC/C=C3/c4ccccc4COc4ccc(CC(=O)O)cc43)CC2)cc(=O)n(C)c1=O	Ratio IC50 (Homo sapiens): 57; bioavailability [3]: 76%; inhibition in vivo at 10 mg/kg (Mus musculus [4]): 105%; inhibition in vivo at 10 mg/kg (Mus musculus [5]): 78%; IC50 [8]: 4800 nM; inhibition in vivo at 3 mg/kg (Mus musculus [2]): 53%
